Laboratory results published in ChEMBL document CHEMBL4261546, “Synthesis of novel pentacyclic triterpene-Neu5Ac2en derivatives and investigation of their in vitro anti-influenza entry activity” (Medchemcomm, 2017).
Activity calls are given as the source filed them. No cut-off for these calls is given here.

How the values were obtained:
[1] = Selectivity index, ratio of CC50 for MDCK cells to IC50 for Influenza A virus (A/WSN/33(H1N1)) infected in MDCK cells; format: toxicity, cell-based; settings: dog, read-out: Ratio CC50/IC50
Outline: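 SI = CC50/IC50. CC50 comes from the 40 h CellTiter-Glo viability assay in uninfected MDCK cells. IC50 comes from the 40 h CellTiter-Glo CPE-reduction assay with A/WSN/33 at MOI 0.1.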

Influenza A virus [2] = assay: Antiviral activity against Influenza A virus (A/WSN/33(H1N1)) infected in MDCK cells assessed as reduction in virus-induced cytopathic effect after 40 hrs by CellTiter-Glo assay; format: functional, organism-based; settings: A/WSN/1933(H1N1)
Outline: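 MDCK cells grown overnight in DMEM with 10% FBS at 37 °C, 5% CO2. Medium replaced with compound plus A/WSN/33 virus (MOI 0.1) in DMEM with 1% FBS, 2 μg/mL TPCK-trypsin and 1% DMSO final. After 40 h, CellTiter-Glo luminescence read as CPE. IC50 is the mean of ≥3 independent determinations with standard deviations.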

MDCK [3] = assay: Cytotoxicity against MDCK cells assessed as reduction in cell viability at 100 uM after 40 hrs by CellTiter-Glo assay; format: cell-based, Canis lupus familiaris; settings: dog
Outline: (§1)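 Preliminary cytotoxicity screen in MDCK cells at 10 μM and 100 μM. Cells seeded overnight in DMEM with 10% FBS at 37 °C, 5% CO2, then exposed to compound for 40 h. CellTiter-Glo read-out, viability expressed as % of untreated control after background correction. Paclitaxel served as positive control.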

MDCK [4] = assay: Cytotoxicity against MDCK cells assessed as reduction in cell viability at 10 uM after 40 hrs by CellTiter-Glo assay; format: cell-based, Canis lupus familiaris; settings: dog; outline: as §1
[5] = Cytotoxicity against MDCK cells assessed as reduction in cell viability after 40 hrs by CellTiter-Glo assay; format: cell-based, Canis lupus familiaris; settings: dog
Outline: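 MDCK cells seeded in DMEM with 10% FBS and cultured overnight at 37 °C, 5% CO2. Compounds added and incubated 40 h, then CellTiter-Glo viability measured. Viability % = background-corrected signal of treated well divided by control well, ×100. CC50 is the concentration giving 50% cell death.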

Influenza A virus [6] = assay: Antiviral activity against Influenza A virus (A/WSN/33(H1N1)) infected in MDCK cells assessed as reduction in virus-induced cytopathic effect up to 100 uM after 40 hrs by microscopic method; format: functional, organism-based; settings: A/WSN/1933(H1N1)
Outline: (§2)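 MDCK cultures were set up as in the CPE assay: compound with or without A/WSN/33 infection (MOI 0.1), DMEM with 1% FBS and TPCK-trypsin. At 40 h post-infection, wells carrying compound up to 100 μM were inspected microscopically. Scored features were cell aggregation and detachment from the dish.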

MDCK [7] = assay: Cytotoxicity against MDCK cells assessed as morphological changes up to 100 uM after 40 hrs by microscopic method; format: cell-based, Canis lupus familiaris; settings: dog; outline: as §2
Erythrocyte = assay: Induction of haemagglutination in chicken RBC at 1.5 to 40 uM after 30 mins; format: cell-based, Gallus gallus; settings: 0.5 h
Outline: (§3)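 Hemagglutination assay. Freshly prepared 1% v/v chicken RBCs in saline were then added. After 30 min at room temperature, RBC aggregation was scored visually. Anti-HA antibody was the reference.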

[8] = target: Neuraminidase (Influenza A virus (strain A/Wilson-Smith/1933 H1N1) (Influenza A virus(strain A/WS/1933 H1N1))) (UniProt P03470); assay: Inhibition of Influenza A virus (A/WSN/33(H1N1)) NA up to 100 uM using 4-MUNANA as substrate after 30 mins by fluorescence spectrophotometric assay; settings: Influenza A virus (A/WSN/1933(H1N1))
Chain of Neuraminidase (Influenza A virus (strain A/Wilson-Smith/1933 H1N1) (Influenza A virus(strain A/WS/1933 H1N1))) (P03470 whole entry): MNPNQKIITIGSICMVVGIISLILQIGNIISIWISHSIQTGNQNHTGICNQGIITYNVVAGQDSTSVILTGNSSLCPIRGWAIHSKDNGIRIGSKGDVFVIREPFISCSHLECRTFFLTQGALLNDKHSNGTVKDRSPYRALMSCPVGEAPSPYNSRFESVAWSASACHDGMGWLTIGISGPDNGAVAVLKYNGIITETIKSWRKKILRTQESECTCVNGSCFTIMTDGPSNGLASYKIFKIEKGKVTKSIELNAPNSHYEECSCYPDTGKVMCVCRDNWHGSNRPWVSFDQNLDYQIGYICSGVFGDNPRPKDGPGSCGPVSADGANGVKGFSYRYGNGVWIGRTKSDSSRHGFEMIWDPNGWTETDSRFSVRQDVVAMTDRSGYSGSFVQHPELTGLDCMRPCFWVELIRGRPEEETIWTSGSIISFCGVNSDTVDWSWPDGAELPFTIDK
Outline: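 NA activity was measured with A/WSN/33 virus as the enzyme source, mixed with compound and 20 μM MUNANA in 32.5 mM MES (4 mM CaCl2, pH 6.5). Incubated 30 min at 37 °C, then stopped with 34 mM NaOH. Fluorescent product read at ex 360 nm / em 460 nm.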

[9] = target: Hemagglutinin (Influenza A virus) (UniProt B4URE7); assay: Inhibition of Influenza A virus (A/WSN/33(H1N1)) HA-mediated haemagglutination in chicken RBC at 1.5 to 40 uM after 30 mins; format: cell-based; settings: Influenza A virus (A/WSN/1933(H1N1)); outline: as §3
Chain of Hemagglutinin (Influenza A virus) (B4URE7 as listed by the source): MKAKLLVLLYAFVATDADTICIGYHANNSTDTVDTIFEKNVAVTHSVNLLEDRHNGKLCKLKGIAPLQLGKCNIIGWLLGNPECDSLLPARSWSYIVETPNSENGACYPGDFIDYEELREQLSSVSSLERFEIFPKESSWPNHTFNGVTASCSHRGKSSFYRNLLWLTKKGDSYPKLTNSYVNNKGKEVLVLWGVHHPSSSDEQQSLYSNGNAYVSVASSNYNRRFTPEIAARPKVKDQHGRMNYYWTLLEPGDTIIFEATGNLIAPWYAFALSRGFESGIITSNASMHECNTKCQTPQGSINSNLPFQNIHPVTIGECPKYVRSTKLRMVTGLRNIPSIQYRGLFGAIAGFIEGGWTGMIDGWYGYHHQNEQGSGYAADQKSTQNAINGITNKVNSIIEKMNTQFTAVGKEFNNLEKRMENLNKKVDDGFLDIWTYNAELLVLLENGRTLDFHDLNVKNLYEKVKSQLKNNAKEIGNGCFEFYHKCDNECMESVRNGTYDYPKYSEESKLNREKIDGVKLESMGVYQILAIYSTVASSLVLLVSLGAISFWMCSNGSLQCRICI

Row | SMILES | selectivity ratio [1] | IC50 (Influenza A virus [2]) [µM] | Activity (MDCK [3]) | Activity (MDCK [4]) | CC50 at 40 h [5] [µM] | other results
1 | COc1cc(/C=C/C(=O)CC(=O)/C=C/c2ccc(O)c(OC)c2)ccc1O [CURCUMIN] | 7.2 | 6.7 | – | – | – | –
2 | COC(=O)C1=C[C@H](n2cc(CNC(=O)[C@]34CC[C@@H](C)[C@H](C)[C@H]3C3=CC[C@@H]5[C@@]6(C)CC[C@H](O)C(C)(C)[C@@H]6CC[C@@]5(C)[C@]3(C)CC4)nn2)[C@@H](NC(C)=O)[C@H]([C@H](OC(C)=O)[C@@H](COC(C)=O)OC(C)=O)O1 | – | – | Toxic | Non-Toxic | – | –
3 | COC(=O)C1=C[C@H](NC(=O)[C@]23CCC(C)(C)C[C@H]2C2=CC[C@@H]4[C@@]5(C)CC[C@H](O)C(C)(C)[C@@H]5CC[C@@]4(C)[C@]2(C)C[C@H]3O)[C@@H](NC(C)=O)[C@H]([C@H](O)[C@H](O)CO)O1 | > 4.9 | 40.5 | – | Non-Toxic | > 200 | –
4 | C=C(C)[C@@H]1CC[C@]2(C(=O)NCc3cn([C@H]4C=C(C(=O)OC)O[C@@H]([C@H](OC(C)=O)[C@@H](COC(C)=O)OC(C)=O)[C@@H]4NC(C)=O)nn3)CC[C@]3(C)[C@H](CC[C@@H]4[C@@]5(C)CC[C@H](O)C(C)(C)[C@@H]5CC[C@]43C)[C@@H]12 | – | – | Toxic | Non-Toxic | – | –
5 | C=C(C)[C@@H]1CC[C@]2(C(=O)N[C@H]3C=C(C(=O)OC)O[C@@H]([C@H](O)[C@H](O)CO)[C@@H]3NC(C)=O)CC[C@]3(C)[C@H](CC[C@@H]4[C@@]5(C)CC[C@H](O)C(C)(C)[C@@H]5CC[C@]43C)[C@@H]12 | – | > 100 | – | Non-Toxic | – | –
6 | COC(=O)C1=C[C@H](NC(=O)[C@]23CCC(C)(C)C[C@H]2C2=CC[C@@H]4[C@@]5(C)CC[C@H](O)C(C)(C)[C@@H]5CC[C@@]4(C)[C@]2(C)C[C@H]3O)[C@@H](NC(C)=O)[C@H]([C@H](OC(C)=O)[C@@H](COC(C)=O)OC(C)=O)O1 | > 32.3 | 15.5 | – | Non-Toxic | > 200 | –
7 | COC(=O)C1=C[C@H](NC(=O)[C@]23CCC(C)(C)C[C@H]2C2=CC[C@@H]4[C@@]5(C)CC[C@H](O)C(C)(C)[C@@H]5CC[C@@]4(C)[C@]2(C)CC3)[C@@H](NC(C)=O)[C@H]([C@H](O)[C@H](O)CO)O1 | – | – | Toxic | Non-Toxic | – | –
8 | C=C(C)[C@@H]1CC[C@]2(C(=O)NCc3cn([C@H]4C=C(C(=O)OC)O[C@@H]([C@H](O)[C@H](O)CO)[C@@H]4NC(C)=O)nn3)CC[C@]3(C)[C@H](CC[C@@H]4[C@@]5(C)CC[C@H](O)C(C)(C)[C@@H]5CC[C@]43C)[C@@H]12 | – | > 100 | – | Non-Toxic | – | –
9 | COC(=O)C1=C[C@@H](n2cc(CNC(=O)[C@]34CC[C@@H](C)[C@H](C)[C@H]3C3=CC[C@@H]5[C@@]6(C)CC[C@H](O)C(C)(C)[C@@H]6CC[C@@]5(C)[C@]3(C)CC4)nn2)[C@@H](NC(C)=O)[C@H]([C@H](O)[C@H](O)CO)O1 | – | > 100 | Toxic | Non-Toxic | – | –
10 | COC(=O)C1=C[C@@H](n2cc(CNC(=O)[C@]34CCC(C)(C)C[C@H]3C3=CC[C@@H]5[C@@]6(C)CC[C@H](O)C(C)(C)[C@@H]6CC[C@@]5(C)[C@]3(C)CC4)nn2)[C@@H](NC(C)=O)[C@H]([C@H](O)[C@H](O)CO)O1 | – | > 100 | – | Non-Toxic | – | –
11 | COC(=O)C1=C[C@H](n2cc(CNC(=O)[C@]34CCC(C)(C)C[C@H]3C3=CC[C@@H]5[C@@]6(C)CC[C@H](O)C(C)(C)[C@@H]6CC[C@@]5(C)[C@]3(C)C[C@H]4O)nn2)[C@@H](NC(C)=O)[C@H]([C@H](OC(C)=O)[C@@H](COC(C)=O)OC(C)=O)O1 | – | > 100 | Toxic | Non-Toxic | – | –
12 | COC(=O)C1=C[C@H](n2cc(CNC(=O)[C@]34CC[C@@H](C)[C@H](C)[C@H]3C3=CC[C@@H]5[C@@]6(C)CC[C@H](O)C(C)(C)[C@@H]6CC[C@@]5(C)[C@]3(C)CC4)nn2)[C@@H](NC(C)=O)[C@H]([C@H](O)[C@H](O)CO)O1 | – | > 100 | Toxic | Non-Toxic | – | –
13 | COC(=O)C1=C[C@H](n2cc(CNC(=O)[C@]34CCC(C)(C)C[C@H]3C3=CC[C@@H]5[C@@]6(C)CC[C@H](O)C(C)(C)[C@@H]6CC[C@@]5(C)[C@]3(C)C[C@H]4O)nn2)[C@@H](NC(C)=O)[C@H]([C@H](O)[C@H](O)CO)O1 | > 3.6 | 55 | – | Non-Toxic | > 200 | –
14 | C=C(C)[C@@H]1CC[C@]2(C(=O)N[C@H]3C=C(C(=O)OC)O[C@@H]([C@H](OC(C)=O)[C@@H](COC(C)=O)OC(C)=O)[C@@H]3NC(C)=O)CC[C@]3(C)[C@H](CC[C@@H]4[C@@]5(C)CC[C@H](O)C(C)(C)[C@@H]5CC[C@]43C)[C@@H]12 | – | > 100 | – | Non-Toxic | – | –
15 | COC(=O)C1=C[C@H](n2cc(CNC(=O)[C@]34CCC(C)(C)C[C@H]3C3=CC[C@@H]5[C@@]6(C)CC[C@H](O)C(C)(C)[C@@H]6CC[C@@]5(C)[C@]3(C)CC4)nn2)[C@@H](NC(C)=O)[C@H]([C@H](OC(C)=O)[C@@H](COC(C)=O)OC(C)=O)O1 | – | – | Toxic | Non-Toxic | – | –
16 | COC(=O)C1=C[C@H](NC(=O)[C@]23CCC(C)(C)C[C@H]2C2=CC[C@@H]4[C@@]5(C)CC[C@H](O)C(C)(C)[C@@H]5CC[C@@]4(C)[C@]2(C)CC3)[C@@H](NC(C)=O)[C@H]([C@H](OC(C)=O)[C@@H](COC(C)=O)OC(C)=O)O1 | 22.7 | 8.3 | – | Non-Toxic | 188 | Activity (Influenza A virus [6]): Active; Activity (MDCK [7]): Non-Toxic; Activity (Erythrocyte): Non-Toxic; inhibition [8]: inactive; inhibition [9]: Active
17 | COC(=O)C1=C[C@H](NC(=O)[C@]23CC[C@@H](C)[C@H](C)[C@H]2C2=CC[C@@H]4[C@@]5(C)CC[C@H](O)C(C)(C)[C@@H]5CC[C@@]4(C)[C@]2(C)CC3)[C@@H](NC(C)=O)[C@H]([C@H](O)[C@H](O)CO)O1 | – | – | Toxic | Non-Toxic | – | –
18 | COC(=O)C1=C[C@H](n2cc(CNC(=O)[C@]34CCC(C)(C)C[C@H]3C3=CC[C@@H]5[C@@]6(C)CC[C@H](O)C(C)(C)[C@@H]6CC[C@@]5(C)[C@]3(C)CC4)nn2)[C@@H](NC(C)=O)[C@H]([C@H](O)[C@H](O)CO)O1 | > 7.1 | 28.3 | – | Non-Toxic | > 200 | –
19 | COC(=O)C1=C[C@H](NC(=O)[C@]23CC[C@@H](C)[C@H](C)[C@H]2C2=CC[C@@H]4[C@@]5(C)CC[C@H](O)C(C)(C)[C@@H]5CC[C@@]4(C)[C@]2(C)CC3)[C@H](NC(C)=O)[C@H]([C@H](OC(C)=O)[C@@H](COC(C)=O)OC(C)=O)O1 | 7.1 | 19.2 | Non-Toxic | Non-Toxic | 136 | –
